Measurements from publication PMC6308033 (Molecular Metabolism, 2018).

Experiments:
[1] = human serum; cited from earlier work
[2] = system: blood–brain barrier; conditions: cited from earlier work; for Direction and saturability of BBB transport: mouse brain, brain-to-blood and blood-to-brain
[3] = system: blood–brain barrier of WT and Ghsr null mice; experiment: Multiple-time regression analysis of blood-to-brain influx; format: in vivo, mouse; conditions: for Vi, initial volume of distribution in brain (vascular binding): WT mice, whole brain, y-intercept of B/S ratio vs exposure time, mean ± SEM
Outline: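 Male and female mice (3–6 months) were anaesthetised with 0.15 mL 40% urethane i.p. They received 1 × 10^6 cpm (~20 ng) 125I-labelled peptide plus 5 × 10^5 cpm 99mTc-albumin via jugular vein, in 0.2 mL 1% BSA/lactated Ringer's. Carotid blood was taken at 1–10 min, and serum and brain were gamma-counted. Brain/serum ratios (μL/g) were plotted against exposure time (Patlak): the slope gave Ki and the intercept gave Vi.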

[4] = system: brain endothelial cell (capillary vs parenchyma); experiment: Capillary depletion: complete transfer across the brain endothelial cell; format: in vivo, mouse; conditions: 10 min after IV injection, n = 3
Outline: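 Urethane-anaesthetised male and female mice (3–6 months) received a 0.2 mL IV injection of 1 × 10^6 cpm 125I-labelled test peptide plus 5 × 10^5 cpm 99mTc-albumin in 1% BSA/lactated Ringer's. Brain was homogenised and spun at 5400 g for 15 min at 4 °C. The capillary pellet was separated from the parenchymal supernatant, and the parenchyma was vascular-corrected using 99mTc-albumin. Ratios were (cpm/g tissue)/(cpm/μL serum).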

| Substance | Half-life [1] [min] | Degradation of AG into DAG ([2]; same time frame (10 min)) | Vi, initial volume of distribution in brain (vascular binding) [3] [µL/g] | Direction and saturability of BBB transport [2] | Transport rate relative to the other three ghrelin forms ([3]; BBB transport rate in mice, hDAG vs mDAG, hAG, mAG) | Capillary/serum ratio [4] [µL/g] |
| --- | --- | --- | --- | --- | --- | --- |
| acyl ghrelin [AG] | ~10 | not degraded into DAG | – | – | – | – |
| human AG [hAG] | – | – | 1.192 ± 0.57 | bidirectional and saturable manner | – | – |
| human DAG [hDAG] | – | – | 1.775 ± 0.81 | – | approximately three times faster | 1.0 ± 0.30 |
| mouse AG [mAG] | – | – | 2.847 ± 0.57 | bidirectional and saturable manner | – | – |
| mouse DAG [mDAG] | – | – | 2.265 ± 0.75 | unidirectionally and in an unsaturable manner | – | – |
